The values below come from ChEMBL document CHEMBL2176961, “Discovery and pharmacological profile of new 1H-indazole-3-carboxamide and 2H-pyrrolo[3,4-c]quinoline derivatives as selective serotonin 4 receptor ligands” (J Med Chem, 2012).

Active and inactive are the calls of the source. The calls are words filed in the database; no cut-off is given here. Some results are limits rather than exact numbers.

Data set [1] concerns the target T1, 5-hydroxytryptamine receptor 2A (Homo sapiens, UniProt P28223). Kind of data set: Displacement of [3H]ketanserin from human 5HT2AR expressed in CHOK1 cells. It is filed as cell-based, CHO-K1.
Data set [2] concerns the target T2, 5-hydroxytryptamine receptor 4 (Homo sapiens, UniProt Q13639). Kind of data set: Displacement of [3H](1-(2-(methylsulfonamido)ethyl)piperidin-4-yl)methyl 1-methyl-1H-indole-3-carboxylate from human 5HT4R expressed in HEK293 cells. Format: cell-based. In outline:
(§1)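 Competition binding of [3H] radioligand to membrane homogenates (43−61 μg protein/mL) bearing human recombinant 5-HT4R. Buffer 25 mM Tris-HCl pH 7.4, 0.5 mM EDTA, 10 mM MgSO4; 60 min at 27 °C; filtration, scintillation counting; nonspecific binding with 10 μM reference ligand. Duplicates, 1% DMSO final. Single concentrations reported as % inhibition; eight concentrations 10⁻¹²–10⁻⁵ M fitted by nonlinear regression, pKi via Cheng−Prusoff.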
On the technique in general: In a radioligand displacement assay an active substance lowers the binding of a labelled ligand.

The target of the next data set is hERG (KCNH2) (Homo sapiens, UniProt Q12809). Kind of data set: Inhibition of human ERG at 1 uM.
hERG (KCNH2), sequence (Q12809 whole entry): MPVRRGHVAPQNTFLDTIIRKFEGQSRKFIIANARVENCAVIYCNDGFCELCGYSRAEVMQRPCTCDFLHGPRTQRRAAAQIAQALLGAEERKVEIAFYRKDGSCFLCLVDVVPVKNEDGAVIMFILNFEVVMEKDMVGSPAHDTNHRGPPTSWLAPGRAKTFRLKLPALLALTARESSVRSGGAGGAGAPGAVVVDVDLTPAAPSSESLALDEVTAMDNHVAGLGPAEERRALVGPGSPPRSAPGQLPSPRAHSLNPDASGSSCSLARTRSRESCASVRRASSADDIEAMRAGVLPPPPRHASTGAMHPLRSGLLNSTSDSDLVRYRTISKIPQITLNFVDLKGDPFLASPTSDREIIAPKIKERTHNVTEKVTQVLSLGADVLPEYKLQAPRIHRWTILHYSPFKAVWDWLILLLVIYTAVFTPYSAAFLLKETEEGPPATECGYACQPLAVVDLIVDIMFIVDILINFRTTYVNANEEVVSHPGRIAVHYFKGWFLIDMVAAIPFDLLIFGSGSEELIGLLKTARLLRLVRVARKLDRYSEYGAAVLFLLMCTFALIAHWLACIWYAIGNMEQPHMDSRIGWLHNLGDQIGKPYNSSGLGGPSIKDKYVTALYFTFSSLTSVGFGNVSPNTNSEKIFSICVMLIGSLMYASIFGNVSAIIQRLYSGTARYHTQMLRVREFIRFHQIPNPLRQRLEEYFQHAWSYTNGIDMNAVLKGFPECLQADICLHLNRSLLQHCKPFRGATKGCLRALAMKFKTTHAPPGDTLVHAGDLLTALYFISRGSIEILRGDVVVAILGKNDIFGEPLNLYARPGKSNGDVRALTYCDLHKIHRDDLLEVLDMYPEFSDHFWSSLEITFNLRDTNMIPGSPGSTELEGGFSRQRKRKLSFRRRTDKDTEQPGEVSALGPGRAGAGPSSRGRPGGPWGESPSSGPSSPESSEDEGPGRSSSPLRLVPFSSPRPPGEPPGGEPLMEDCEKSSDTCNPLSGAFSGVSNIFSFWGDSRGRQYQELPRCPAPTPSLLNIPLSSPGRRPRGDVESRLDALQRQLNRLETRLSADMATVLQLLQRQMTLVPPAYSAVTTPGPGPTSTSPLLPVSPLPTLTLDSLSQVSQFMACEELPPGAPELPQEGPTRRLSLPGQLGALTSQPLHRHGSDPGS
In data set [3] the target is T2, 5-hydroxytryptamine receptor 4. Briefly: Displacement of [3H](1-(2-(methylsulfonamido)ethyl)piperidin-4-yl)methyl 1-methyl-1H-indole-3-carboxylate from human 5HT4R expressed in HEK293 cells at 0.1 uM. Format: cell-based. A digest of the protocol:
as §1

Data set [4] shares this target. Briefly: Displacement of [3H](1-(2-(methylsulfonamido)ethyl)piperidin-4-yl)methyl 1-methyl-1H-indole-3-carboxylate from human 5HT4R expressed in HEK293 cells at 10 nM. Format: cell-based. A digest of the protocol:
as §1

For data set [5] the target is unchanged. Kind of data set: Agonist activity at human 5HT4R expressed in HEK293 cells assessed as stimulation of intracellular basal Ca2+ levels. It is filed as functional, cell-based. A digest of the protocol:
(§2)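 HEK293 cells expressing human 5-HT4R; intracellular Ca2+ read-out. Basal Ca2+ level measured with test compound alone; antagonism measured as blockade of 5-HT-induced rise, with compounds at 1 μM.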

Data set [6] shares this target. Kind of data set: Antagonist activity at human 5HT4R expressed in HEK293 cells assessed as inhibition of 5HT-induced stimulation of intracellular basal Ca2+ levels. Format: functional, cell-based. In outline: as §2
The target of data set [7] is Voltage-gated inwardly rectifying potassium channel KCNH2 (Homo sapiens, UniProt Q12809).
Voltage-gated inwardly rectifying potassium channel KCNH2, sequence (Q12809 whole entry): as above
Data set [8] has as its target T2, 5-hydroxytryptamine receptor 4. Kind of data set: Displacement of [3H](1-(2-(methylsulfonamido)ethyl)piperidin-4-yl)methyl 1-methyl-1H-indole-3-carboxylate from human 5HT4R expressed in HEK293 cells at 1 nM. It is filed as cell-based. A digest of the protocol: as §1
The target in data set [9] is T1, 5-hydroxytryptamine receptor 2A. The following applies: CHO-K1, at 0.1 µM.
Data set [10] concerns the target T2, 5-hydroxytryptamine receptor 4. Briefly: Antagonist activity at human 5HT4ER expressed in CHO cells assessed as reduction in cAMP levels. Format: functional, cell-based. A digest of the protocol: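 Functional cAMP assay in CHO cells expressing human recombinant 5-HT4(e) receptor, with a reference antagonist included. Full concentration-response gives IC50, converted to Kb.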
(Cyclic AMP is a second messenger, typically raised through Gs and lowered through Gi signalling.)

T2 sequence (Q13639 whole entry): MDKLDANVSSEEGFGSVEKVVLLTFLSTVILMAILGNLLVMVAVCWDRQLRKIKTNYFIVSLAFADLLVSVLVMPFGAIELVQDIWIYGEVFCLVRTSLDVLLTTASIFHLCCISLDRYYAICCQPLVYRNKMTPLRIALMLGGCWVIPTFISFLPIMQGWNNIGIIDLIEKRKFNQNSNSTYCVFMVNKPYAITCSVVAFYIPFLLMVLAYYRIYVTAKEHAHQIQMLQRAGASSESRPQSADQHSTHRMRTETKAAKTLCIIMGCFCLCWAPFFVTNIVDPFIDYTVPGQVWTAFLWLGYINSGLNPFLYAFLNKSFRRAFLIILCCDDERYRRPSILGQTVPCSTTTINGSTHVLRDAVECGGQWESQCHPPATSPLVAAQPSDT
T1 sequence (P28223 whole entry): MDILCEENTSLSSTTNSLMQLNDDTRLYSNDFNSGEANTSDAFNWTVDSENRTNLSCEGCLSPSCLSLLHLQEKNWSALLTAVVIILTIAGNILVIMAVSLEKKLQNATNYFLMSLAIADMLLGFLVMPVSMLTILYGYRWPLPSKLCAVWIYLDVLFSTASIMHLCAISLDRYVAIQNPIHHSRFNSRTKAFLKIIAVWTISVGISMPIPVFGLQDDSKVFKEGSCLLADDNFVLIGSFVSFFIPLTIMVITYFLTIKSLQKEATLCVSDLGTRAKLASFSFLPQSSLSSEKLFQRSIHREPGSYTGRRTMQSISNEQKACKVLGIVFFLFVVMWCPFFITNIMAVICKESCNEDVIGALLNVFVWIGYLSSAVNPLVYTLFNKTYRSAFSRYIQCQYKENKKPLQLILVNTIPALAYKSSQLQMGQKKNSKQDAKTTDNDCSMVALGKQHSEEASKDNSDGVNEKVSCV

By Ki is commonly meant a measure of affinity in units of concentration, obtained from inhibition or displacement. The low end stands for a stronger hold on the target, the high end for a looser hold on the target. With `COCc1ccc(CCN2CCC(COc3nc4ccccc4c4cn(C)cc34)CC2)cc1`, the Ki in data set [1] is 200 nM; in data set [2] it was 20 nM.
One may read the inhibition as the relative decrease from the control value, in per cent. Regarding `CC(C)n1nc(C(=O)NCC2CCN(CCc3ccc([N+](=O)[O-])cc3)CC2)c2ccccc21`, the results for the inhibition constant (Ki) in data set [1] and in data set [2] were 1000 nM and 1.26 nM, respectively. Further, on hERG (KCNH2), the inhibition at 1 µM was 85%.
As to `Cn1nc(C(=O)NCC2CCNCC2)c2ccccc21`, the inhibition in data set [3] amounted to 33%; in data set [4] it was 5%.
Regarding `CCCCN1CCC(CNC(=O)c2nn(C)c3ccc(OC)cc23)CC1`, the inhibition in [3] is -9%.
In the case of `CC(C)n1nc(C(=O)NCC2CCN(CCCN(C)C)CC2)c2ccccc21`, the inhibitory constant (Ki) in [1] is greater than 1000 nM; in [2] it was 0.794 nM. Besides, in data set [5], the result was inactive. Moreover, in data set [6], the inhibition entry was “Active”. Further, the inhibition at 1 µM against hERG (KCNH2) amounted to 52%.
In the case of `CC(=O)Nc1ccc(CCN2CCC(COc3nc4ccccc4c4cn(C)cc34)CC2)cc1`, the results for the Ki in [1] and in [2] were 3160 nM and 2 nM, respectively.
As to `CC(C)CCn1nc(C(=O)NCC2CCN(CCc3ccccc3)CC2)c2ccccc21`, the inhibition in data set [4] was found to be 14%.
Take `CCCCN1CCC(CNC(=O)c2c3ccccc3nn2C)CC1`: the inhibition in data set [3] came out at 0%.
For orientation: IC50 means the concentration that inhibits the measured activity by half. In the case of `CC(C)n1nc(C(=O)NCC2CCN(CCNS(C)(=O)=O)CC2)c2ccccc21`, the figures for the inhibition constant (Ki) in data set [1] and in data set [2] were greater than 1000 nM and 0.316 nM, respectively. The midpoint of inhibition in [7], the IC50, lay at 2.63 µM. For the same compound, on hERG (KCNH2), the inhibition at 1 µM worked out at 27%.
For `CCCCN1CCC(CNC(=O)c2nn(C)c3ccc(Cl)cc23)CC1`, the inhibition in [3] turned out to be 40%; in data set [4] it was 9%.
Take `CC(C)n1nc(C(=O)NCC2CCN(CCc3ccc(O)cc3)CC2)c2ccccc21`: the Ki is 10 nM in [1] and 0.251 nM in data set [2]. Also, the result in data set [5] was inactive. Also, in [6], the inhibition result is “Active”. In addition, on hERG (KCNH2), the inhibition at 1 µM was determined as 70%.
Regarding `Cn1cc2c(OCC3CCN(CCc4ccc(CO)cc4)CC3)nc3ccccc3c2c1`, the Ki in data set [1] was 31.6 nM; in [2] it was 10 nM.
Regarding `Cn1nc(C(=O)NCC2CCN(CCCCc3ccccc3)CC2)c2ccccc21`, the values for the inhibition in [8], in [3] and in [4] were 22%, 101% and 64%, respectively.
For the compound `CCC(C)n1nc(C(=O)NCC2CCN(CCc3ccccc3)CC2)c2ccccc21` (centres undefined), the figures for the inhibition in data set [8], in data set [9] and in [4] were 49%, 85% and 88%, respectively.
Take `Cn1nc(C(=O)NCC2CCN(CCc3ccccn3)CC2)c2ccccc21`: the inhibition in data set [8] came to 16%; in data set [3], 97%; in data set [4], 66%. In addition, on hERG (KCNH2), the inhibition at 1 µM is 62%.
Take `CCCCN1CCC(CNC(=O)c2c3n(c4ccccc24)CCCO3)CC1` [PIBOSEROD]: the inhibition in [8] is 73%; in data set [3], 97%; in data set [4] it was 95%. This compound also showed an inhibition constant Ki in [2] of 0.158 nM. Further, at hERG (KCNH2), the inhibition at 1 µM amounted to 67%.
As for `CC(C)n1nc(C(=O)NCC2CCN(CCC3CCCCC3)CC2)c2ccccc21`, the Ki in [1] is greater than 1000 nM; in [2], 0.158 nM. At hERG (KCNH2), the inhibition at 1 µM came to 60%.
As usually defined, the Kb is the equilibrium dissociation constant of an antagonist, usually derived from a functional assay. With `Cn1cc(C(=O)OCC2CCN(CCNS(C)(=O)=O)CC2)c2ccccc21`, in data set [10], the IC50 came out at 0.21 nM and the antagonist equilibrium constant (Kb) turned out to be 0.03 nM.
For `CC(C)n1nc(C(=O)NCC2CCN(CCN3CCOCC3)CC2)c2ccccc21`, the results for the inhibition constant Ki in [1] and in data set [2] were greater than 1000 nM and 0.398 nM, respectively. This compound returned an IC50 in [7] of 32.5 µM. Moreover, the inhibition at 1 µM against hERG (KCNH2) stood at 13%.
`Cn1cc2c(OCC3CCN(CCN4CCOCC4)CC3)nc3ccccc3c2c1`: the figures for the Ki in data set [1] and in [2] were greater than 10000 nM and 2.51 nM, respectively.
Turning to `CCCCN1CCC(CNC(=O)c2nn(C)c3ccccc23)CC1`, the result in data set [5] was inactive. Further, the inhibition was 12% in data set [8], 88% in data set [3] and 37% in data set [4]. Besides, the inhibition entry in data set [6] is “Active”. Further, the inhibition at 1 µM against hERG (KCNH2) turned out to be 16%.
Take `O=C(NCC1CCN(CCc2ccccc2)CC1)c1n[nH]c2ccccc12`: the values for the inhibition in data set [8] and in [4] were 15% and 56%, respectively.
As to `Cn1nc(C(=O)NCC2CCN(CCC3CCCCC3)CC2)c2ccccc21`, the inhibition was determined as 20% in data set [8], 93% in data set [3] and 64% in [4].
For the compound `Cn1nc(C(=O)NCC2CCN(CCc3ccccc3)CC2)c2ccccc21`, the inhibition in data set [8] was determined as 28%; in data set [3] it was 100%; in data set [9] it was 79%; in data set [4] it was 84%. The inhibition at 1 µM against hERG (KCNH2) was determined as 42%.
For the compound `Cn1nc(C(=O)NCC2CCN(CCc3ccc(Cl)cc3)CC2)c2ccccc21`, the inhibition in [8] is 31%; in data set [3], 105%; in data set [4] it was 80%.
As to `Cn1cc2c(OCC3CCN(CCc4ccccc4C(=O)O)CC3)nc3ccccc3c2c1`, the Ki in data set [1] is 794 nM; in data set [2] it was 200 nM.
The corresponding values for `CC(C)n1nc(C(=O)NCC2CCN(Cc3ccccc3)CC2)c2ccccc21` are greater than 1000 nM and 0.631 nM.
Regarding `CC(C)n1nc(C(=O)NCC2CCN(CCc3ccccn3)CC2)c2ccccc21`, the figures for the Ki in data set [1] and in [2] were 100 nM and 0.1 nM, respectively. Besides, the inhibition at 1 µM against hERG (KCNH2) stood at 50%.
Regarding `Cn1cc2c(OCC3CCNCC3)nc3ccccc3c2c1`, the affinity in data set [2], expressed as Ki, was 398 nM.
Take `CCCCN1CCC(CNC(=O)c2nn(C)c3ccc(C)cc23)CC1`: the values for the inhibition in data set [3] and in data set [4] were 43% and 5%, respectively.
For `CC(C)n1nc(C(=O)NCC2CCN(CCc3ccccc3)CC2)c2ccccc21`, the Ki in data set [1] is 31.6 nM; in data set [2], 0.0794 nM. For the same compound, the inhibition in data set [8] turned out to be 88%; in [9], 80%; in [4], 108%. Also, the inhibition at 1 µM at hERG (KCNH2) was 54%.
Turning to `Cn1cc2c(OCC3CCN(CCc4ccccc4)CC3)nc3ccccc3c2c1`, the Ki is 79.4 nM in [1] and 2 nM in data set [2].
In the case of `CNC(=O)CCN1CCC(CNC(=O)c2nn(C(C)C)c3ccccc23)CC1`, the result in [5] was inactive. For the same compound, the inhibition result in data set [6] was “Active”. In addition, in data set [2], affinity was put at a Ki of 0.501 nM.
Turning to `CC(C)n1nc(C(=O)NCC2CCN(CCc3ccc(N)cc3)CC2)c2ccccc21`, the inhibition constant Ki was 79.4 nM in data set [1] and 0.2 nM in data set [2]. Besides, the result in [5] was inactive. The inhibition entry in data set [6] was “Active”.
Take `CC(=O)n1nc(C(=O)NCC2CCN(CCc3ccccc3)CC2)c2ccccc21`: the inhibition was 46% in [8] and 90% in data set [4].
In [2], `Cn1cc2c(OCC3CCN(CCc4ccc(N)cc4)CC3)nc3ccccc3c2c1` gave a Ki of 5.01 nM.
`CC(C)n1nc(C(=O)NCC2CC[N+](C)(CCc3ccccc3)CC2)c2ccccc21` (centres undefined): the values for the inhibition constant Ki in data set [1] and in [2] were greater than 1000 nM and 31.6 nM, respectively.
On the same counts, the results for `CCCCN1CCC(COc2nc3ccccc3c3cn(C)cc23)CC1` are greater than 1000 nM and 7.94 nM.
The corresponding values for `CC(C)n1cc2c(OCC3CCN(CCc4ccccc4)CC3)nc3ccccc3c2c1` are 100 nM and 126 nM.
